Laboratory results: ChEMBL document CHEMBL1125403, “Hybrid cholecystokinin-A antagonists based on molecular modeling of lorglumide and L-364,718” (J Med Chem, 1992)
One block for each compound: values may come before it.

How the values were obtained:
Type in all cases: cell membranes, Membrane
[1] = biological target: T1, Cholecystokinin receptor type A (Rattus norvegicus, UniProt P30551); test: Compound was evaluated for its ability to inhibit [3H]L-364718 binding Cholecystokinin type A receptor in rat pancreas membranes
T1 sequence (P30551 whole entry): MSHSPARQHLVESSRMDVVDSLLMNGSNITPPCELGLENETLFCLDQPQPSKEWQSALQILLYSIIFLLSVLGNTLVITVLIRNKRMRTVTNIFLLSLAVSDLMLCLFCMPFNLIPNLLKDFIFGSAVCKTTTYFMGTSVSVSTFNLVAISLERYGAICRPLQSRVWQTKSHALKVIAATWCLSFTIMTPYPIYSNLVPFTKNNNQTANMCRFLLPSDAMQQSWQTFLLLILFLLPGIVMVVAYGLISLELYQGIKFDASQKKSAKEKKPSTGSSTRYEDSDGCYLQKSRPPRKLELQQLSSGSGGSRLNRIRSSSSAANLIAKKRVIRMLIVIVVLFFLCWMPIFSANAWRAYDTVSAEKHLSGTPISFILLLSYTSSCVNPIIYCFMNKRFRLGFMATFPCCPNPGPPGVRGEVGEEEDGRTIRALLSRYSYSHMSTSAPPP
Summary of the method: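 Male Wistar rat pancreas membranes, homogenized in 10 mM Hepes pH 7.4/5 mM MgCl2/130 mM NaCl, stored at -80 °C. […] GF/B filtration, scintillation counting. Nonspecific binding with 10 μM lorglumide. IC50 from pseudo-Hill plots, Ki by Cheng-Prusoff. Mean ± SEM of three experiments.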

[2] = biological target: T1, Cholecystokinin receptor type A; test: Inhibition of [3H]L-364718 binding to cholecystokinin type A receptor in rat pancreas membranes
Summary of the method: (§1)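 Male Wistar rat pancreas membranes, homogenized in 10 mM Hepes pH 7.4/5 mM MgCl2/130 mM NaCl, stored at -80 °C. GF/B filtration, scintillation counting. Nonspecific binding with 10 μM lorglumide. IC50 from pseudo-Hill plots, Ki by Cheng-Prusoff. Mean ± SEM of three experiments.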

[3] = biological target: T1, Cholecystokinin receptor type A; test: Displacement of [3H]L-364718 from Cholecystokinin type A receptor of rat pancreatic membranes; summary of the method: as §1

SMILES: O=C(NCC=C(c1ccccc1)c1ccccc1)c1ccc(Cl)cc1
- Ki [2]: > 2000 nM

SMILES: CCCCCC(=CCNC(=O)Nc1ccc(Cl)cc1)CCCCC
- Ki [3]: 200 nM

SMILES: O=C(NCC=C(c1ccccc1)c1ccccc1)c1ccc2ccccc2c1
- Ki [2]: 450 nM

SMILES: O=C(NCC=C(c1ccccc1)c1ccccc1)c1cnc2ccccc2c1
- Ki [3]: > 2000 nM

SMILES: O=C(NCC=C(c1ccccc1)c1ccccc1)c1ccnc2ccccc12
- Ki [3]: > 2000 nM

SMILES: O=C(NCC=C(c1ccccc1)c1ccccc1)Nc1ccc(Cl)cc1
- Ki [2]: 90 nM

SMILES: O=C(NCC=C(c1ccccc1)c1ccccc1)c1cccc2ccccc12
- Ki [2]: 1000 nM

SMILES: CCCCCN(CCCCC)C(=O)[C@@H](CCC(=O)O)NC(=O)c1ccc(Cl)c(Cl)c1
- Ki [2]: 49 nM

SMILES: O=C(NCC=C(c1ccccc1)c1ccccc1)c1cc2ccccc2[nH]1
- Ki [3]: 340 nM

SMILES: O=C(NCCC=C(c1ccccc1)c1ccccc1)Nc1ccc(Cl)cc1
- Ki [3]: 400 nM

Other lines, results leading:

- Ki [1]: > 2000 nM
SMILES: O=C(NCCC=C(c1ccccc1)c1ccccc1)c1cc2ccccc2[nH]1

- Ki [3]: > 4000 nM
SMILES: COc1ccc(C(=CCNC(=O)c2cc3ccccc3[nH]2)c2ccc(OC)cc2)cc1

- Ki [2]: > 4000 nM
SMILES: O=C(NCC=C1c2ccccc2CCc2ccccc21)Nc1ccc(Cl)cc1

- Ki [3]: > 4000 nM
SMILES: O=C(NC/C=C/c1ccccc1)Nc1ccc(Cl)cc1

- Ki [3]: > 2000 nM
SMILES: O=C(NCC=C(c1ccccc1)c1ccccc1)c1cc2cccc3c2n1CCC3

- Ki [2]: 400 nM
SMILES: O=C(NCC=C(c1ccccc1)c1ccccc1)c1ccc(Cl)c(Cl)c1

- Ki [2]: 800 nM
SMILES: Cc1cccc(NC(=O)NCC=C(c2ccccc2)c2ccccc2)c1

- Ki [3]: 470 nM
SMILES: O=C(NCC=C(c1ccccc1)c1ccccc1)c1ccc2ccccc2n1
